M4 antag: human M4 muscarinic receptor antagonists, primary screen, CHO cells, Fluo-8 calcium fluorescence. CHO-hM4 cells, ACh EC80. hit rate 0.73% among 360,000. Muscarinic acetylcholine receptor M4 (Homo sapiens), P08173. inhibition, % at 3 µM;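 active = inhibition above its plate's cutoff, the mean inhibition of sample wells plus 3 SD, cut at about 27% in these data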
Target sequence (P08173 whole entry, looked up): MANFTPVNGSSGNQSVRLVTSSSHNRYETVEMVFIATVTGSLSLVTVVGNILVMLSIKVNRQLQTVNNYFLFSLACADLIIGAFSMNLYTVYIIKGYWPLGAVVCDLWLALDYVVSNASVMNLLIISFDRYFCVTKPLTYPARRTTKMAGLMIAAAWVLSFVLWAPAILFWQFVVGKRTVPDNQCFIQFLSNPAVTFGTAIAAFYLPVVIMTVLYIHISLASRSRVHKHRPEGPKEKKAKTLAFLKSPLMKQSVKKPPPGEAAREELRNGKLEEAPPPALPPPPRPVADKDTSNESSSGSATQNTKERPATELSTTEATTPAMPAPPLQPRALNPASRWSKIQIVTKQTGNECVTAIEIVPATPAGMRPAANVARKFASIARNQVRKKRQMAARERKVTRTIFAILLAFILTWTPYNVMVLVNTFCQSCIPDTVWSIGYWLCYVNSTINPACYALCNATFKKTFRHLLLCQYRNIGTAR
CHRM5 PAM: human M5 muscarinic receptor positive allosteric modulators, primary screen, CHO-K1 cells, Fluo-8 calcium fluorescence. CHO-K1 hM5, ACh EC20 PAM; 0% = ACh EC20, 100% = ACh EC100. AID 624038, 2012. hit rate 0.3% among 360,000. Muscarinic acetylcholine receptor M5 (Homo sapiens), P08912. activation, % at 3 µM;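 active = activation above the run cutoff, the mean activation of all test compounds plus 3 SD, cut at about 18% in these data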
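system = human M5 receptor in CHO-K1 cells | compound = one concentration, 3 µM final (nominal) | schedule = Post-acetylcholine fluorescence recording 140 s | signal = Fluo-8 calcium dye fluorescence, kinetic read | benchmarks = low control EC20 acetylcholine (0%), high control EC100 acetylcholine (100%) | repeats = singlicate, one well per test compound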
CHRM5 antagonist: human M5 muscarinic receptor antagonists, primary screen, CHO cells, Fluo-8 calcium fluorescence; Muscarinic acetylcholine receptor M5 (Homo sapiens), P08912; CHO-hM5 cells, ACh EC80; inhibition, % at 3 µM; hit rate 0.59% among 360,000;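 active = inhibition above a per-plate cutoff, the mean of that plate's test compounds plus 3 SD, cut at about 27% in these data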
CHRM4 agonist: human M4 muscarinic receptor agonists, primary screen, CHO-K1 cells, Fluo-8 calcium fluorescence; hit rate 0.14% among 360,000; Muscarinic acetylcholine receptor M4 (Homo sapiens), P08173; CHO-K1 hM4/Gqi5; vehicle 0%, full acetylcholine response 100%; AID 624127, 2012; activation, % at 3 µM;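 active = activation above the run mean over all test wells plus 3 SD, cut at about 32% in these data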;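 note: peak over basal fluorescence ratio per well then scaled between controls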
M4 PAM: human M4 muscarinic receptor positive allosteric modulators, primary screen, CHO-K1 cells, Fluo-8 calcium fluorescence | AID 624126, 2012 | CHO-K1 hM4/Gqi5, ACh EC20; 0% = ACh EC20, 100% = maximal ACh | hit rate 0.4% among 360,000 | activation, % at 3 µM | Muscarinic acetylcholine receptor M4 (Homo sapiens), P08173;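 active = activation above its plate's cutoff, the mean activation of sample wells plus 3 SD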
CHRM5 agonist: human M5 muscarinic receptor agonists, primary screen, CHO-K1 cells, Fluo-8 calcium fluorescence | Muscarinic acetylcholine receptor M5 (Homo sapiens), P08912 | CHO-K1 hM5 cells; 0% DMSO wells, 100% maximal acetylcholine response | activation, % at 3 µM | hit rate 0.19% among 360,000 | AID 624037, 2012;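 active = activation above the run's mean over test compounds plus 3 SD, cut at about 23% in these data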;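 note: signal is peak over basal fluorescence ratio across the kinetic read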
Numbers stand for hits; – = inactive. Compounds with a hit are over-represented: about 1.8% of the library has one in this group of screens.

SMILES	M4 antag	CHRM5 PAM	CHRM5 antagonist	CHRM4 agonist	M4 PAM	CHRM5 agonist
Cn1ncc(Cl)c1C(=O)N1CCN(c2ccc(Cl)c(Cl)c2)CC1	–	–	29.1	–	–	–
O=C(NNC(=O)c1cc(S(=O)(=O)N2CCOCC2)c(Cl)cc1Cl)c1ccccc1F	–	–	–	–	–	–
Cc1ccc(C(=O)N/C(=C/c2cn(-c3ccccc3)nc2-c2ccccc2)C(=O)O)cc1	–	20.1	–	–	–	–
Cc1ccn2c(=O)nc(SCC(=O)N3N=C(c4cccs4)CC3c3ccc(F)cc3)nc2c1 (stereo not given)	–	–	–	–	–	–
Cc1n[nH]c(C)c1CCCCOc1ccccc1[N+](=O)[O-]	–	–	34.5	–	–	–
CC(C)(C)C(O)(CC#CCN1CCCC1)c1ccccc1 (stereo not given)	–	–	34	–	–	–
c1ccc2c(c1)nnn2CNc1nccs1	–	–	–	–	22.4	–
Cc1[nH]c(C)c(S(=O)(=O)NCc2ccc(N(C)C)cc2)c1C(=O)N1CCCC1	–	–	–	–	18	–
CCC(=O)N1CCCC1(C)C(=O)NCc1ccc(SC)cc1 (stereo not given)	–	–	–	–	–	–
Cc1nnsc1C(=O)N1CCCC(C)(C(=O)NS(=O)(=O)C2CC2)C1 (stereo not given)	–	–	–	–	20	–
Cc1cccc(N2C(S)=C(C#N)C(=O)NC23CCCCC3)c1	–	–	–	–	–	–
CCCCn1nnnc1C(c1cc2ccccc2o1)N(C)CCc1ccccc1 (stereo not given)	–	–	–	–	–	–
CCCS(=O)(=O)n1nc(-c2ccc(OC)cc2)cc1N	31	–	–	–	–	–
CN(C(=O)CSc1n[nH]c(-c2cccs2)n1)C1CCS(=O)(=O)C1 (stereo not given)	–	–	–	–	–	–
CCN1C(=O)[C@H]2[C@@H](c3ccc(C)cc3)N[C@]3(CCCN(Cc4ccc(OC)cc4)C3=O)[C@H]2C1=O	–	–	–	–	–	–
Cc1c(N2CCCCC2)[nH]c2ccccc12	–	–	–	–	–	–
Nn1c(SCC(=O)Nc2ccc(S(N)(=O)=O)cc2)nnc1-c1ccco1	–	–	–	–	–	–
COc1ncc(-c2ccc(N3C(c4ccc([N+](=O)[O-])cc4)=Cc4ccccc4C3CC(C)=O)cc2)cn1 (stereo not given)	–	–	–	–	–	–
CC(C)CN(C(=O)COC(=O)C12CC3CC(CC(Cl)(C3)C1)C2)c1c(N)n(Cc2ccccc2)c(=O)[nH]c1=O	–	–	–	–	–	–
c1ccc(Sc2ccccc2CN2CCCC2)cc1	39	–	74	–	–	–
CCOC(=O)Cc1csc(N/N=C\c2cccc(Br)c2)n1	–	–	–	–	–	–
COc1ccc(C2C(C#N)=C(N)Oc3cc(O)ccc32)cc1OC (stereo not given)	–	–	–	–	–	–
C/C(=N\Nc1nc2ccccc2s1)c1cccs1	–	–	–	–	–	–
CC[C@@H](C)[C@@H]1CN([C@@H](C)CN2CCC[C@H]2CN2C(N)=NC[C@H]2CC(C)C)C(=N)N1CCCC1CCCC1	–	–	–	–	–	–
COCCN(C(=O)COC(=O)c1cccnc1SC)c1c(N)n(Cc2ccccc2)c(=O)[nH]c1=O	–	–	–	–	22	–
SMILES	M4 antag	CHRM5 PAM	CHRM5 antagonist	CHRM4 agonist	M4 PAM	CHRM5 agonist
O=C(NCCCCl)C1CC(=O)N(CCc2ccc(F)cc2)C1 (stereo not given)	–	–	–	–	–	–
Cn1ccnc1C1CCCCN1Cc1nc(Cc2ccccc2F)no1 (stereo not given)	82.9	–	–	–	–	–
CC(Sc1nnc(C2CC2)n1Cc1ccccc1)C(=O)N1CCNC1=O (stereo not given)	–	–	–	–	–	–
C[C@@H](NC(=O)c1nc[nH]c1C(=O)NCC(=O)OCc1ccccc1)c1ccccc1	–	–	28	–	–	–
CC(C1CC2CCC1C2)n1c(-c2ccco2)n[nH]c1=S (stereo not given)	–	–	29	–	–	–
CCOC(=O)/C=c1\s/c(=C\c2ccc(-c3ccccc3)cc2)c(=O)n1CC(=O)NCc1ccc2c(c1)OCO2	–	–	–	–	–	–
CCCOC(=O)c1ccc(Oc2coc3c(CN(CC)CC)c(O)ccc3c2=O)cc1	93	–	–	–	–	–
CCCCn1c(N)c(N(CC(C)C)C(=O)C2=NN(c3ccccc3)C(=O)CC2)c(=O)[nH]c1=O	–	–	–	–	–	–
Cc1ccc(O)c([C@H](CCN(C(C)C)C(C)C)c2ccccc2)c1	100	–	99	–	–	–
Cn1c(=O)c2[nH]c(-c3ccc(S(=O)(=O)O)cc3)nc2n(C)c1=O	–	–	–	–	–	68
CCCCN1C(=N)N([C@@H](C)CN2CCC[C@H]2CN2C(N)=NC[C@@H]2Cc2ccccc2)C[C@H]1Cc1ccccc1	40	–	–	–	–	–
CCN(C(=O)COC(=O)c1nc(Cl)ccc1Cl)c1c(N)n(Cc2ccccc2)c(=O)[nH]c1=O	–	–	–	–	–	–
O=c1cc[nH]c2ccc(OC(F)(F)F)cc12	–	–	–	–	–	–
COc1cc(/C=C2\SC(=S)N(CCC(=O)Nc3cccc(O)c3)C2=O)cc(OC)c1OC	–	–	27.2	–	–	–
COc1ccc(COc2ccccc2C(=O)NCc2ccccc2)cc1F	–	–	27.7	–	–	–
CSc1nc(N)nc2c1ncn2CC(=O)N1CCN(Cc2c(C)cc(C)cc2C)CC1	–	–	32	–	–	–
CN(C)c1ccc(C=c2c3ccccc3n3c2c2ccccc2[n+]3C)cc1	33	–	–	–	–	–
CC(C)C[C@H]1CN(CCCC[C@@H]2CNC(=O)C(=O)N2CCc2ccccc2)C(=O)C(=O)N1Cc1ccccc1	–	–	–	–	–	–
O=C(CC(=O)c1ccccn1)c1ccccc1	–	–	–	–	–	–
Cc1cccc(N2C(=O)c3cccc4c(N)ccc(c34)C2=O)c1	29	–	51	104	–	380
COc1ccc(CCNC(=O)CS(=O)(=O)c2cn(CC(=O)N3CCCC3)c3ccccc23)cc1OC	26.6	–	–	–	–	–
